Source: ChEMBL document CHEMBL1142895, “Discovery of a new insecticide lead by optimizing a target-diverse scaffold: tetrazolinone derivatives” (2007)
Active and inactive are the calls of the source. No cut-off for these calls is given here.

Key:
Triticum aestivum [1] = assay: Herbicidal activity against Triticum aestivum at 450 g ai/ha in greenhouse in vivo test; assay type: functional, organism-based
Radish [2] = assay: Inhibition of stem growth of Raphanus sativus at 100 mg/L; assay type: functional
Method in brief: (§1)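 Seeds of each species were grown in Petri dishes with 10 seeds per dish, at 28 °C, 70–80% RH, 16:8 h light:dark photoperiod and 3000 lx light for 5 days. Root and stem lengths were measured for the 10 seeds and averaged. Each test and its controls were run in three replicates, and the data were given probit analysis.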

Tetranychus cinnabarinus = assay: Insecticidal activity against Tetranychus cinnabarinus at 250 mg/L; assay type: functional
Method in brief: (§2)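 Groups of 10 of each species were placed in glass Petri dishes and sprayed with test solution using a Potter sprayer. After air-drying, they were held under normal rearing conditions. Mortality at 72 h was taken from the number and size of live larvae relative to untreated controls.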

Cucumis sativus [3] = assay: Herbicidal activity against Cucumis sativus at 450 g ai/ha in greenhouse in vivo test; assay type: functional, organism-based
Sorghum bicolor [4] = assay: Inhibition of root growth of Sorghum bicolor at 100 mg/L; assay type: functional; method in brief: as §1
Echinochloa crus-galli [5] = assay: Inhibition of root growth of Echinochloa crus-galli at 100 mg/L; assay type: functional; method in brief: as §1
Triticum aestivum [6] = assay: Inhibition of root growth of Triticum aestivum at 100 mg/L; assay type: functional; method in brief: as §1
Sorghum bicolor [7] = assay: Inhibition of stem growth of Sorghum bicolor at 100 mg/L; assay type: functional; method in brief: as §1
[8] = system: Brassica rapa subsp. oleifera; assay: Inhibition of root growth of Brassica campestris at 100 mg/L; assay type: functional; method in brief: as §1
Aphis = assay: Insecticidal activity against Aphis medicagini at 250 mg/L; assay type: functional; method in brief: as §2
[9] = system: Brassica rapa subsp. oleifera; assay: Inhibition of stem growth of Brassica campestris at 100 mg/L; assay type: functional; method in brief: as §1
Sorghum bicolor [10] = assay: Herbicidal activity against Sorghum bicolor at 450 g ai/ha in greenhouse in vivo test; assay type: functional, organism-based
Cucumis sativus [11] = assay: Inhibition of stem growth of Cucumis sativus at 100 mg/L; assay type: functional; method in brief: as §1
Cucumis sativus [12] = assay: Inhibition of root growth of Cucumis sativus at 100 mg/L; assay type: functional; method in brief: as §1
Triticum aestivum [13] = assay: Inhibition of stem growth of Triticum aestivum at 100 mg/L; assay type: functional; method in brief: as §1
Radish [14] = assay: Inhibition of root growth of Raphanus sativus at 100 mg/L; assay type: functional; method in brief: as §1
Echinochloa crus-galli [15] = assay: Inhibition of stem growth of Echinochloa crus-galli at 100 mg/L; assay type: functional; method in brief: as §1
[16] = system: Brassica rapa subsp. oleifera; assay: Herbicidal activity against Brassica campestris at 450 g ai/ha in greenhouse in vivo test; assay type: functional, organism-based
Echinochloa crus-galli [17] = assay: Herbicidal activity against Echinochloa crus-galli at 450 g ai/ha in greenhouse in vivo test; assay type: functional, organism-based
Radish [18] = assay: Herbicidal activity against Raphanus sativus at 450 g ai/ha in greenhouse in vivo test; assay type: functional, organism-based

## CCSc1nnc(Cn2nnn(-c3ccc(Cl)cc3)c2=O)s1
Triticum aestivum [1]
  Activity: inactive
Radish [2]
  inhibition at 100 µg/mL: 40%
Tetranychus cinnabarinus
  Activity: 5.7%
Cucumis sativus [3]
  Activity: inactive
Sorghum bicolor [4]
  inhibition at 100 µg/mL: 70%
Echinochloa crus-galli [5]
  inhibition at 100 µg/mL: 60%
Triticum aestivum [6]
  inhibition at 100 µg/mL: 50%
Sorghum bicolor [7]
  inhibition at 100 µg/mL: 60%
[8]
  inhibition at 100 µg/mL: 60%
Aphis
  Activity: 82.5%
[9]
  inhibition at 100 µg/mL: 60%
Sorghum bicolor [10]
  Activity: inactive
Cucumis sativus [11]
  inhibition at 100 µg/mL: 30%
Cucumis sativus [12]
  inhibition at 100 µg/mL: 0%
Triticum aestivum [13]
  inhibition at 100 µg/mL: 40%
Radish [14]
  inhibition at 100 µg/mL: 50%
Echinochloa crus-galli [15]
  inhibition at 100 µg/mL: 70%
[16]
  Activity: inactive
Echinochloa crus-galli [17]
  Activity: inactive
Radish [18]
  Activity: inactive

## CCOC(=O)CSc1nnc(Cn2nnn(-c3ccc(Cl)cc3)c2=O)s1
Triticum aestivum [1]
  Activity: inactive
Radish [2]
  inhibition at 100 µg/mL: 60%
Tetranychus cinnabarinus
  Activity: 80%
Cucumis sativus [3]
  Activity: inactive
Sorghum bicolor [4]
  inhibition at 100 µg/mL: 30%
Echinochloa crus-galli [5]
  inhibition at 100 µg/mL: 0%
Triticum aestivum [6]
  inhibition at 100 µg/mL: 50%
Sorghum bicolor [7]
  inhibition at 100 µg/mL: 50%
[8]
  inhibition at 100 µg/mL: 70%
Aphis
  Activity: 0%
[9]
  inhibition at 100 µg/mL: 50%
Sorghum bicolor [10]
  Activity: inactive
Cucumis sativus [11]
  inhibition at 100 µg/mL: 30%
Cucumis sativus [12]
  inhibition at 100 µg/mL: 50%
Triticum aestivum [13]
  inhibition at 100 µg/mL: 60%
Radish [14]
  inhibition at 100 µg/mL: 70%
Echinochloa crus-galli [15]
  inhibition at 100 µg/mL: 0%
[16]
  Activity: inactive
Echinochloa crus-galli [17]
  Activity: inactive
Radish [18]
  Activity: inactive

## CCCCCCCCSc1nnc(Cn2nnn(-c3ccc(Cl)cc3)c2=O)s1
Triticum aestivum [1]
  Activity: inactive
Radish [2]
  inhibition at 100 µg/mL: 0%
Tetranychus cinnabarinus
  Activity: 2.9%
Cucumis sativus [3]
  Activity: inactive
Sorghum bicolor [4]
  inhibition at 100 µg/mL: 50%
Echinochloa crus-galli [5]
  inhibition at 100 µg/mL: 40%
Triticum aestivum [6]
  inhibition at 100 µg/mL: 30%
Sorghum bicolor [7]
  inhibition at 100 µg/mL: 0%
[8]
  inhibition at 100 µg/mL: 40%
Aphis
  Activity: 0%
[9]
  inhibition at 100 µg/mL: 0%
Sorghum bicolor [10]
  Activity: inactive
Cucumis sativus [11]
  inhibition at 100 µg/mL: 0%
Cucumis sativus [12]
  inhibition at 100 µg/mL: 30%
Triticum aestivum [13]
  inhibition at 100 µg/mL: 0%
Radish [14]
  inhibition at 100 µg/mL: 40%
Echinochloa crus-galli [15]
  inhibition at 100 µg/mL: 0%
[16]
  Activity: inactive
Echinochloa crus-galli [17]
  Activity: inactive
Radish [18]
  Activity: inactive

## O=c1n(Cc2cccc(Cl)c2)nnn1-c1ccc(Cl)cc1
Triticum aestivum [1]
  Activity: inactive
Radish [2]
  inhibition at 100 µg/mL: 0%
Tetranychus cinnabarinus
  Activity: 0%
Cucumis sativus [3]
  Activity: inactive
Sorghum bicolor [4]
  inhibition at 100 µg/mL: 0%
Echinochloa crus-galli [5]
  inhibition at 100 µg/mL: 0%
Triticum aestivum [6]
  inhibition at 100 µg/mL: 0%
Sorghum bicolor [7]
  inhibition at 100 µg/mL: 0%
[8]
  inhibition at 100 µg/mL: 0%
Aphis
  Activity: 0%
[9]
  inhibition at 100 µg/mL: 0%
Sorghum bicolor [10]
  Activity: inactive
Cucumis sativus [11]
  inhibition at 100 µg/mL: 0%
Cucumis sativus [12]
  inhibition at 100 µg/mL: 0%
Triticum aestivum [13]
  inhibition at 100 µg/mL: 0%
Radish [14]
  inhibition at 100 µg/mL: 0%
Echinochloa crus-galli [15]
  inhibition at 100 µg/mL: 0%
[16]
  Activity: inactive
Echinochloa crus-galli [17]
  Activity: inactive
Radish [18]
  Activity: inactive

## Cc1ccc(Cn2nnn(-c3ccc(Cl)cc3)c2=O)cc1
Triticum aestivum [1]
  Activity: inactive
Radish [2]
  inhibition at 100 µg/mL: 0%
Tetranychus cinnabarinus
  Activity: 0%
Cucumis sativus [3]
  Activity: inactive
Sorghum bicolor [4]
  inhibition at 100 µg/mL: 0%
Echinochloa crus-galli [5]
  inhibition at 100 µg/mL: 0%
Triticum aestivum [6]
  inhibition at 100 µg/mL: 0%
Sorghum bicolor [7]
  inhibition at 100 µg/mL: 0%
[8]
  inhibition at 100 µg/mL: 0%
Aphis
  Activity: 3.3%
[9]
  inhibition at 100 µg/mL: 0%
Sorghum bicolor [10]
  Activity: inactive
Cucumis sativus [11]
  inhibition at 100 µg/mL: 0%
Cucumis sativus [12]
  inhibition at 100 µg/mL: 0%
Triticum aestivum [13]
  inhibition at 100 µg/mL: 0%
Radish [14]
  inhibition at 100 µg/mL: 0%
Echinochloa crus-galli [15]
  inhibition at 100 µg/mL: 0%
[16]
  Activity: inactive
Echinochloa crus-galli [17]
  Activity: inactive
Radish [18]
  Activity: inactive

## CCCCCCCCSc1nnc(Cn2nnn(-c3ccc(Cl)cc3)c2=O)o1
Triticum aestivum [1]
  Activity: inactive
Radish [2]
  inhibition at 100 µg/mL: 0%
Tetranychus cinnabarinus
  Activity: 2.9%
Cucumis sativus [3]
  Activity: inactive
Sorghum bicolor [4]
  inhibition at 100 µg/mL: 0%
Echinochloa crus-galli [5]
  inhibition at 100 µg/mL: 0%
Triticum aestivum [6]
  inhibition at 100 µg/mL: 0%
Sorghum bicolor [7]
  inhibition at 100 µg/mL: 0%
[8]
  inhibition at 100 µg/mL: 0%
Aphis
  Activity: 3.3%
[9]
  inhibition at 100 µg/mL: 0%
Sorghum bicolor [10]
  Activity: inactive
Cucumis sativus [11]
  inhibition at 100 µg/mL: 0%
Cucumis sativus [12]
  inhibition at 100 µg/mL: 0%
Triticum aestivum [13]
  inhibition at 100 µg/mL: 0%
Radish [14]
  inhibition at 100 µg/mL: 0%
Echinochloa crus-galli [15]
  inhibition at 100 µg/mL: 0%
[16]
  Activity: inactive
Echinochloa crus-galli [17]
  Activity: inactive
Radish [18]
  Activity: inactive

## CCCCCCSc1nnc(Cn2nnn(-c3ccc(Cl)cc3)c2=O)s1
Triticum aestivum [1]
  Activity: inactive
Radish [2]
  inhibition at 100 µg/mL: 30%
Tetranychus cinnabarinus
  Activity: 4.3%
Cucumis sativus [3]
  Activity: inactive
Sorghum bicolor [4]
  inhibition at 100 µg/mL: 60%
Echinochloa crus-galli [5]
  inhibition at 100 µg/mL: 0%
Triticum aestivum [6]
  inhibition at 100 µg/mL: 0%
Sorghum bicolor [7]
  inhibition at 100 µg/mL: 40%
[8]
  inhibition at 100 µg/mL: 70%
Aphis
  Activity: 0%
[9]
  inhibition at 100 µg/mL: 40%
Sorghum bicolor [10]
  Activity: inactive
Cucumis sativus [11]
  inhibition at 100 µg/mL: 0%
Cucumis sativus [12]
  inhibition at 100 µg/mL: 0%
Triticum aestivum [13]
  inhibition at 100 µg/mL: 30%
Radish [14]
  inhibition at 100 µg/mL: 40%
Echinochloa crus-galli [15]
  inhibition at 100 µg/mL: 0%
[16]
  Activity: inactive
Echinochloa crus-galli [17]
  Activity: inactive
Radish [18]
  Activity: inactive

## O=c1n(Cc2nnc(SCc3ccccc3F)s2)nnn1-c1ccc(Cl)cc1
Triticum aestivum [1]
  Activity: inactive
Radish [2]
  inhibition at 100 µg/mL: 60%
Tetranychus cinnabarinus
  Activity: 0%
Cucumis sativus [3]
  Activity: inactive
Sorghum bicolor [4]
  inhibition at 100 µg/mL: 70%
Echinochloa crus-galli [5]
  inhibition at 100 µg/mL: 60%
Triticum aestivum [6]
  inhibition at 100 µg/mL: 80%
Sorghum bicolor [7]
  inhibition at 100 µg/mL: 70%
[8]
  inhibition at 100 µg/mL: 80%
Aphis
  Activity: 18.6%
[9]
  inhibition at 100 µg/mL: 70%
Sorghum bicolor [10]
  Activity: inactive
Cucumis sativus [11]
  inhibition at 100 µg/mL: 70%
Cucumis sativus [12]
  inhibition at 100 µg/mL: 70%
Triticum aestivum [13]
  inhibition at 100 µg/mL: 80%
Radish [14]
  inhibition at 100 µg/mL: 80%
Echinochloa crus-galli [15]
  inhibition at 100 µg/mL: 70%
[16]
  Activity: inactive
Echinochloa crus-galli [17]
  Activity: inactive
Radish [18]
  Activity: inactive

## O=c1c(Cn2nnn(-c3ccc(Cl)cc3)c2=O)coc2ccccc12
Triticum aestivum [1]
  Activity: inactive
Radish [2]
  inhibition at 100 µg/mL: 0%
Tetranychus cinnabarinus
  Activity: 100%
Cucumis sativus [3]
  Activity: inactive
Sorghum bicolor [4]
  inhibition at 100 µg/mL: 0%
Echinochloa crus-galli [5]
  inhibition at 100 µg/mL: 0%
Triticum aestivum [6]
  inhibition at 100 µg/mL: 0%
Sorghum bicolor [7]
  inhibition at 100 µg/mL: 0%
[8]
  inhibition at 100 µg/mL: 0%
Aphis
  Activity: 1.7%
[9]
  inhibition at 100 µg/mL: 0%
Sorghum bicolor [10]
  Activity: inactive
Cucumis sativus [11]
  inhibition at 100 µg/mL: 0%
Cucumis sativus [12]
  inhibition at 100 µg/mL: 0%
Triticum aestivum [13]
  inhibition at 100 µg/mL: 30%
Radish [14]
  inhibition at 100 µg/mL: 0%
Echinochloa crus-galli [15]
  inhibition at 100 µg/mL: 0%
[16]
  Activity: inactive
Echinochloa crus-galli [17]
  Activity: inactive
Radish [18]
  Activity: inactive

## O=c1n(Cc2ccccc2F)nnn1-c1ccc(Cl)cc1
Triticum aestivum [1]
  Activity: inactive
Radish [2]
  inhibition at 100 µg/mL: 0%
Tetranychus cinnabarinus
  Activity: 10%
Cucumis sativus [3]
  Activity: inactive
Sorghum bicolor [4]
  inhibition at 100 µg/mL: 0%
Echinochloa crus-galli [5]
  inhibition at 100 µg/mL: 0%
Triticum aestivum [6]
  inhibition at 100 µg/mL: 0%
Sorghum bicolor [7]
  inhibition at 100 µg/mL: 0%
[8]
  inhibition at 100 µg/mL: 0%
Aphis
  Activity: 5%
[9]
  inhibition at 100 µg/mL: 0%
Sorghum bicolor [10]
  Activity: inactive
Cucumis sativus [11]
  inhibition at 100 µg/mL: 0%
Cucumis sativus [12]
  inhibition at 100 µg/mL: 0%
Triticum aestivum [13]
  inhibition at 100 µg/mL: 0%
Radish [14]
  inhibition at 100 µg/mL: 0%
Echinochloa crus-galli [15]
  inhibition at 100 µg/mL: 0%
[16]
  Activity: inactive
Echinochloa crus-galli [17]
  Activity: inactive
Radish [18]
  Activity: inactive
